Experimental data from ChEMBL document CHEMBL5030522, “A Convenient Chemoenzymatic Preparation of Chimeric Macrocyclic Peptide Antibiotics with Potent Activity against Gram-Negative Pathogens” (2021).
Values after ≈ are worked out from the molar mass of the structure shown. Numbered stars: 1 amine (or outer) side, 2 acyl side, 3 side chain; on linkers, the order of the positions; unused ones are H or OH. Bridge positions count the residues as written; N and C are the ends. Square brackets hold non-standard residues; d marks the D form. Peptide text beside a SMILES is read from it. I, II: the chains in the order shown. X1 = NC(=O)[C@H](Cc1cn(CCOCCOCCOCCC(=O)[*:2])nn1)N[*:1]; X3 = NC(=O)[C@H](Cc1cn(CCCCC(=O)[*:2])nn1)N[*:1]; X2 = NC(=O)[C@H](Cc1cn(CC(=O)[*:2])nn1)N[*:1]; Tle = CC(C)(C)[C@H](N)C(=O)O; dDab = NCC[C@@H](N)C(=O)O; hSer = N[C@@H](CCO)C(=O)O; Dab = NCC[C@H](N)C(=O)O

Tests used:
Assay type in all cases: functional
Acinetobacter baumannii [1] = experiment: Antibacterial activity against Acinetobacter baumannii ATCC 9955 assessed as inhibition of bacterial growth after 16 hrs by broth microdilution method
Summary of the method: (§1)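 MIC per CLSI broth microdilution. Strains streaked from glycerol stocks on blood agar, 16 h at 37 °C. Single colonies inoculated into cation-adjusted Mueller-Hinton broth (10 mg L–1 Mg2+, 25 mg L–1 Ca2+). Peptides serially diluted in this broth with 0.002% (v/v) final polysorbate-80 in polypropylene plates. Inoculum 5 × 10^5 CFU mL–1. Plates sealed, 16 h at 37 °C, growth scored visually. MIC in μg/mL, triplicates on two separate days.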

Acinetobacter baumannii [2] = experiment: Antibacterial activity against multidrug-resistant Acinetobacter baumannii assessed as inhibition of bacterial growth after 16 hrs by broth microdilution method
Summary of the method: (§2)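 CLSI broth microdilution. Strains grown from glycerol stocks on blood agar 16 h at 37 °C; colonies used to inoculate CAMHB containing 10 mg L–1 Mg2+ and 25 mg L–1 Ca2+. Peptides dissolved in CAMHB with 0.002% (v/v) final polysorbate-80, serially diluted in polypropylene plates; inoculum 5 × 10^5 CFU mL–1. Sealed, 16 h at 37 °C, growth scored visually. MIC in μg/mL; three or more measurements on multiple days.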

Klebsiella pneumoniae [3] = experiment: Antibacterial activity against Klebsiella pneumoniae producing NDM1 assessed as inhibition of bacterial growth after 16 hrs by broth microdilution method; summary of the method: as §1
Pseudomonas aeruginosa [4] = experiment: Antibacterial activity against Pseudomonas aeruginosa NRZ 08418 producing NDM1 assessed as inhibition of bacterial growth after 16 hrs by broth microdilution method; summary of the method: as §1
Pseudomonas aeruginosa [5] = experiment: Antibacterial activity against Pseudomonas aeruginosa producing NDM1 assessed as inhibition of bacterial growth after 16 hrs by broth microdilution method; summary of the method: as §2
Escherichia coli [6] = experiment: Antibacterial activity against Escherichia coli ATCC 35218 assessed as inhibition of bacterial growth after 16 hrs by broth microdilution method; summary of the method: as §1
Escherichia coli [7] = experiment: Antibacterial activity against Escherichia coli producing NDM1 assessed as inhibition of bacterial growth after 16 hrs by broth microdilution method; summary of the method: as §2
Escherichia coli [8] = experiment: Antibacterial activity against Escherichia coli producing MCR1 assessed as inhibition of bacterial growth after 16 hrs by broth microdilution method; summary of the method: as §1
Escherichia coli [9] = experiment: Antibacterial activity against Escherichia coli producing MCR2 assessed as inhibition of bacterial growth after 16 hrs by broth microdilution method; summary of the method: as §1
Escherichia coli [10] = experiment: Antibacterial activity against Escherichia coli producing MCR3 assessed as inhibition of bacterial growth after 16 hrs by broth microdilution method; summary of the method: as §1
Staphylococcus aureus = experiment: Antibacterial activity against methicillin resistant Staphylococcus aureus USA300 by measuring MIC after 16 hrs by broth microdilution method; summary of the method: as §2
Pseudomonas aeruginosa [11] = experiment: Antibacterial activity against Pseudomonas aeruginosa ATCC 27853 assessed as inhibition of bacterial growth after 16 hrs by broth microdilution method; summary of the method: as §1
Pseudomonas aeruginosa [12] = experiment: Antibacterial activity against Pseudomonas aeruginosa M-120 assessed as inhibition of bacterial growth after 16 hrs by broth microdilution method; summary of the method: as §1
Acinetobacter baumannii [13] = experiment: Antibacterial activity against Acinetobacter baumannii NRZ 00687 producing NDM2 assessed as inhibition of bacterial growth after 16 hrs by broth microdilution method; summary of the method: as §1
Klebsiella pneumoniae [14] = experiment: Antibacterial activity against Klebsiella pneumoniae ATCC 11228 assessed as inhibition of bacterial growth after 16 hrs by broth microdilution method; summary of the method: as §1
Acinetobacter baumannii [15] = experiment: Antibacterial activity against Acinetobacter baumannii ATCC 17978 assessed as inhibition of bacterial growth after 16 hrs by broth microdilution method; summary of the method: as §1

| Structure (SMILES) | MIC (Acinetobacter baumannii [1]) [µg/mL] | MIC (Acinetobacter baumannii [2]) [µg/mL] | MIC (Klebsiella pneumoniae [3]) [µg/mL] | MIC (Pseudomonas aeruginosa [4]) [µg/mL] | MIC (Pseudomonas aeruginosa [5]) [µg/mL] | MIC (Escherichia coli [6]) [µg/mL] | MIC (Escherichia coli [7]) [µg/mL] | MIC (Escherichia coli [8]) [µg/mL] | MIC (Escherichia coli [9]) [µg/mL] | MIC (Escherichia coli [10]) [µg/mL] | MIC (Staphylococcus aureus) [µg/mL] | MIC (Pseudomonas aeruginosa [11]) [µg/mL] | MIC (Pseudomonas aeruginosa [12]) [µg/mL] | MIC (Acinetobacter baumannii [13]) [µg/mL] | MIC (Klebsiella pneumoniae [14]) [µg/mL] | MIC (Acinetobacter baumannii [15]) [µg/mL] |
| --- | --- | --- | --- | --- | --- | --- | --- | --- | --- | --- | --- | --- | --- | --- | --- | --- |
| CC(C)C[C@@H]1NC(=O)[C@@H](CC(C)C)NC(=O)[C@H](CCN)NC(=O)[C@@H](NC(=O)[C@H](CCN)NC(=O)[C@@H](NC(=O)[C@H](CCN)NC(=O)CC[C@@H]2NC(=O)[C@H](CCN)NC(=O)[C@H](Cc3ccc(O)cc3)NC(=O)[C@H]([C@@H](C)O)NC(=O)[C@H](C(C)C)NC(=O)[C@@H]3CCCN3C(=O)[C@@H](C)NC(=O)[C@H](CO)NC(=O)[C@H](C)NC(=O)[C@H](C(C)(C)C)NC(=O)[C@H](CCO)NC(=O)[C@H](Cc3c[nH]c4ccccc34)NC(=O)[C@H](CCO)NC(=O)[C@@H](CCN)NC2=O)[C@@H](C)O)CCNC(=O)[C@H]([C@@H](C)O)NC(=O)[C@H](CCN)NC(=O)[C@H](CCN)NC1=O (I: cyclo([dDab][hSer]W[hSer][Tle]AS[dA]PVTY[Dab]E) / II: [Dab]T[Dab][Dab][Dab][dL]L[Dab][Dab]T; amide I:14-II:N; lactam II:4-II:C) | 0.2 (≈ 0.079 µM) | 0.2 (≈ 0.079 µM) | 0.8 (≈ 0.316 µM) | 0.8 (≈ 0.316 µM) | 0.4 (≈ 0.158 µM) | 0.2 (≈ 0.079 µM) | 0.1 (≈ 0.0395 µM) | 0.2 (≈ 0.079 µM) | 0.2 (≈ 0.079 µM) | 0.2 (≈ 0.079 µM) | > 6.4 |  |  |  |  |  |
| CC(C)C[C@@H]1NC(=O)[C@@H](CC(C)C)NC(=O)[C@H](CCN)NC(=O)[C@@H](NC(=O)[C@H](CCN)NC(=O)[C@@H](NC(=O)Cn2cc(C[C@H](NC(=O)CC[C@@H]3NC(=O)[C@H](CCN)NC(=O)[C@H](Cc4ccc(O)cc4)NC(=O)[C@H]([C@@H](C)O)NC(=O)[C@H](C(C)C)NC(=O)[C@@H]4CCCN4C(=O)[C@@H](C)NC(=O)[C@H](CO)NC(=O)[C@H](C)NC(=O)[C@H](C(C)(C)C)NC(=O)[C@H](CCO)NC(=O)[C@H](Cc4c[nH]c5ccccc45)NC(=O)[C@H](CCO)NC(=O)[C@@H](CCN)NC3=O)C(N)=O)nn2)[C@@H](C)O)CCNC(=O)[C@H]([C@@H](C)O)NC(=O)[C@H](CCN)NC(=O)[C@H](CCN)NC1=O (I: cyclo([dDab][hSer]W[hSer][Tle]AS[dA]PVTY[Dab]E) / II: T[Dab][Dab][Dab][dL]L[Dab][Dab]T; linker I:14-II:N via X2; lactam II:3-II:C) | 2 (≈ 0.761 µM) | 1 (≈ 0.381 µM) | 2 (≈ 0.761 µM) |  | 2 (≈ 0.761 µM) | 0.5 (≈ 0.19 µM) |  | 2 (≈ 0.761 µM) | 2 (≈ 0.761 µM) |  | > 6.4 | 1 (≈ 0.381 µM) | 4 (≈ 1.52 µM) | 0.5 (≈ 0.19 µM) |  |  |
| CC(C)C[C@@H]1NC(=O)[C@@H](CC(C)C)NC(=O)[C@H](CCN)NC(=O)[C@@H](NC(=O)[C@H](CCN)NC(=O)[C@@H](NC(=O)CCOCCOCCOCCn2cc(C[C@H](NC(=O)CC[C@@H]3NC(=O)[C@H](CCN)NC(=O)[C@H](Cc4ccc(O)cc4)NC(=O)[C@H]([C@@H](C)O)NC(=O)[C@H](C(C)C)NC(=O)[C@@H]4CCCN4C(=O)[C@@H](C)NC(=O)[C@H](CO)NC(=O)[C@H](C)NC(=O)[C@H](C(C)(C)C)NC(=O)[C@H](CCO)NC(=O)[C@H](Cc4c[nH]c5ccccc45)NC(=O)[C@H](CCO)NC(=O)[C@@H](CCN)NC3=O)C(N)=O)nn2)[C@@H](C)O)CCNC(=O)[C@H]([C@@H](C)O)NC(=O)[C@H](CCN)NC(=O)[C@H](CCN)NC1=O (I: cyclo([dDab][hSer]W[hSer][Tle]AS[dA]PVTY[Dab]E) / II: T[Dab][Dab][Dab][dL]L[Dab][Dab]T; linker I:14-II:N via X1; lactam II:3-II:C) | 8 (≈ 2.88 µM) | 4 (≈ 1.44 µM) |  |  | 4 (≈ 1.44 µM) | 2 (≈ 0.721 µM) |  | 16 (≈ 5.77 µM) | 16 (≈ 5.77 µM) |  | > 64 | 4 (≈ 1.44 µM) | 8 (≈ 2.88 µM) | 2 (≈ 0.721 µM) | 8 (≈ 2.88 µM) |  |
| CC(C)[C@@H]1NC(=O)[C@@H]2CCCN2C(=O)[C@@H](C)NC(=O)[C@H](CO)NC(=O)[C@H](C)NC(=O)[C@H](C(C)(C)C)NC(=O)[C@H](CCO)NC(=O)[C@H](Cc2c[nH]c3ccccc23)NC(=O)[C@H](CCO)NC(=O)[C@@H](CCN)NC(=O)[C@H](CCC(N)=O)NC(=O)[C@H](CCN)NC(=O)[C@H](Cc2ccc(O)cc2)NC(=O)[C@H]([C@@H](C)O)NC1=O (cyclo([dDab][hSer]W[hSer][Tle]AS[dA]PVTY[Dab]Q)) |  |  |  |  |  |  |  |  |  |  | > 64 |  |  |  |  |  |
| CC(C)C[C@@H]1NC(=O)[C@@H](CC(C)C)NC(=O)[C@H](CCN)NC(=O)[C@@H](NC(=O)Cn2cc(C[C@H](NC(=O)CC[C@@H]3NC(=O)[C@H](CCN)NC(=O)[C@H](Cc4ccc(O)cc4)NC(=O)[C@H]([C@@H](C)O)NC(=O)[C@H](C(C)C)NC(=O)[C@@H]4CCCN4C(=O)[C@@H](C)NC(=O)[C@H](CO)NC(=O)[C@H](C)NC(=O)[C@H](C(C)(C)C)NC(=O)[C@H](CCO)NC(=O)[C@H](Cc4c[nH]c5ccccc45)NC(=O)[C@H](CCO)NC(=O)[C@@H](CCN)NC3=O)C(N)=O)nn2)CCNC(=O)[C@H]([C@@H](C)O)NC(=O)[C@H](CCN)NC(=O)[C@H](CCN)NC1=O (I: cyclo([dDab][hSer]W[hSer][Tle]AS[dA]PVTY[Dab]E) / II: [Dab][Dab][dL]L[Dab][Dab]T; linker I:14-II:N via X2; lactam II:1-II:C) | 64 (≈ 26.4 µM) | 32 (≈ 13.2 µM) |  | 64 (≈ 26.4 µM) | 32 (≈ 13.2 µM) |  |  |  | 32 (≈ 13.2 µM) | 64 (≈ 26.4 µM) | > 64 | 64 (≈ 26.4 µM) | 64 (≈ 26.4 µM) | 64 (≈ 26.4 µM) | 16 (≈ 6.6 µM) |  |
| CC(C)C[C@@H]1NC(=O)[C@@H](CC(C)C)NC(=O)[C@H](CCN)NC(=O)[C@@H](NC(=O)[C@H](CCN)NC(=O)[C@@H](NC(=O)CCCCn2cc(C[C@H](NC(=O)CC[C@@H]3NC(=O)[C@H](CCN)NC(=O)[C@H](Cc4ccc(O)cc4)NC(=O)[C@H]([C@@H](C)O)NC(=O)[C@H](C(C)C)NC(=O)[C@@H]4CCCN4C(=O)[C@@H](C)NC(=O)[C@H](CO)NC(=O)[C@H](C)NC(=O)[C@H](C(C)(C)C)NC(=O)[C@H](CCO)NC(=O)[C@H](Cc4c[nH]c5ccccc45)NC(=O)[C@H](CCO)NC(=O)[C@@H](CCN)NC3=O)C(N)=O)nn2)[C@@H](C)O)CCNC(=O)[C@H]([C@@H](C)O)NC(=O)[C@H](CCN)NC(=O)[C@H](CCN)NC1=O (I: cyclo([dDab][hSer]W[hSer][Tle]AS[dA]PVTY[Dab]E) / II: T[Dab][Dab][Dab][dL]L[Dab][Dab]T; linker I:14-II:N via X3; lactam II:3-II:C) | 2 (≈ 0.749 µM) | 2 (≈ 0.749 µM) | 4 (≈ 1.5 µM) | 4 (≈ 1.5 µM) | 2 (≈ 0.749 µM) | 1 (≈ 0.375 µM) |  | 4 (≈ 1.5 µM) | 4 (≈ 1.5 µM) |  | > 64 |  |  |  | 2 (≈ 0.749 µM) | 1 (≈ 0.375 µM) |
